{
  "source": "paper PMC6660019",
  "about": "(ACS catalysis, 2019)",
  "key": {"LmbB2 [1]": {"molecular_target": "T1, LmbB2 (Streptomyces lincolnensis, UniProt Q54355)", "experiment": "EPR analysis of the ferrous LmbB2-nitrosyl", "settings": "20 mM ligand; for EPR spectroscopic change compared with E-NO· alone: negative controls; for gave (average g value) of E-NO· complex after addition of ligand: 50 K, E-NO· alone gave = 2.030", "outline": "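His6-tagged LmbB2 expressed in E. coli BL21(DE3) with δ-aminolevulinic acid and ferrous ammonium sulfate, then Ni-affinity purified. 200 µM argon-saturated enzyme reduced anaerobically with 1 mM sodium dithionite, then exposed to excess NO from diethylamine NONOate in a sealed O2-free vial. Phenolic ligands added at 20 mM final. Samples frozen in liquid nitrogen. X-band EPR at 9.4 GHz, 100 kHz modulation, 50 K, 0.05 mW.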"}, "LmbB2 [2]": {"molecular_target": "T1, LmbB2", "experiment": "Isothermal titration calorimetry", "format": "binding"}, "LmbB2 [3]": {"molecular_target": "T1, LmbB2", "format": "biochemical"}, "LmbB2 [4]": {"molecular_target": "T1, LmbB2", "experiment": "Oxygen production", "format": "biochemical", "settings": "substrate concentration exceeding 200 µM, 1 mM H2O2"}, "LmbB2 [5]": {"molecular_target": "T1, LmbB2", "experiment": "LmbB2 catalytic reaction with H2O2, product analysis by HPLC", "format": "biochemical", "settings": "after normalizing for the percentage of substrate conversion"}, "[6]": {"settings": "^18O-enriched H2O2 (≥ 90% ^18O), normal water"}, "[7]": {"settings": "^18O-enriched water (88% ^18O), normal H2O2"}, "[8]": {"settings": "^18O-enriched water (88% ^18O), normal H2O2, listed as Tyrosine"}, "[9]": {"settings": "ITC, 100 mM KPi, 50 mM NaCl, pH 8, 20 °C"}, "[10]": {"settings": "^18O-enriched H2O2 (≥ 90% ^18O), normal water, listed as 3-Fluoro-L-tyrosiTane"}, "[11]": {"settings": "^18O-enriched water (88% ^18O), normal H2O2, listed as 3-Fluoro-L-tyrosiTane"}},
  "note": "Read-outs that look alike come from different tables or passages of the source.",
  "data": [
    {"compound": "CC(C)(C)OC(=O)N[C@@H](Cc1ccc(O)cc1)C(=O)O", "note": "[N-boc-L-tyrosine]", "values": [
      {"measurement": "EPR spectroscopic change compared with E-NO· alone", "setting": "LmbB2 [1]", "value": "no significant EPR spectroscopic change"}
    ]},
    {"compound": "N[C@@H](Cc1ccc(O)cc1)C(=O)O", "note": "[compound 1, L-tyrosine]", "values": [
      {"measurement": "Kd", "setting": "LmbB2 [2]", "value": "1.35 ± 0.03", "unit": "µM"},
      {"measurement": "Hydroxylation product ^16O/^16O", "setting": "LmbB2 [3]; [6]", "value": "7.2 ± 0.3", "unit": "%"},
      {"measurement": "Hydroxylation product ^16O/^18O", "setting": "LmbB2 [3]; [6]", "value": "over 90%"},
      {"measurement": "Hydroxylation product ^16O/^18O", "setting": "LmbB2 [3]; ^18O-enriched H2O2 (≥ 90% ^18O), normal water, listed as Tyrosine", "value": "92.8 ± 0.3", "unit": "%"},
      {"measurement": "Hydroxylation product ^16O/^16O", "setting": "LmbB2 [3]; [7]", "value": 87.7, "unit": "%"},
      {"measurement": "Hydroxylation product ^16O/^18O", "setting": "LmbB2 [3]; [7]", "value": 11.2, "unit": "%"},
      {"measurement": "Hydroxylation product ^18O/^18O", "setting": "LmbB2 [3]; [7]", "value": "1.0 ± 0.1", "unit": "%"},
      {"measurement": "Hydroxylation product ^16O/^16O", "setting": "LmbB2 [3]; [8]", "value": "87.7 ± 0.9", "unit": "%"},
      {"measurement": "Hydroxylation product ^16O/^18O", "setting": "LmbB2 [3]; [8]", "value": "11.2 ± 0.8", "unit": "%"},
      {"measurement": "rate of oxygen formation", "setting": "LmbB2 [4]", "value": "zero"},
      {"measurement": "gave (average g value) of E-NO· complex after addition of ligand", "setting": "LmbB2 [1]", "value": 2.027}
    ]},
    {"compound": "N[C@@H](Cc1ccccc1)C(=O)O", "note": "[compound 2, L-phenylalanine]", "values": [
      {"measurement": "Kd", "setting": "LmbB2 [2]", "value": "318 ± 8", "unit": "µM"},
      {"measurement": "gave (average g value) of E-NO· complex after addition of ligand", "setting": "LmbB2 [1]", "value": 2.027}
    ]},
    {"compound": "COc1ccc(C[C@H](N)C(=O)O)cc1", "note": "[compound 3, O-methyl-L-tyrosine]", "values": [
      {"measurement": "Kd", "setting": "LmbB2 [2]; [9]", "value": "1290 ± 140", "unit": "µM"},
      {"measurement": "gave (average g value) of E-NO· complex after addition of ligand", "setting": "LmbB2 [1]", "value": 2.026}
    ]},
    {"compound": "N[C@@H](Cc1ccc(O)c([N+](=O)[O-])c1)C(=O)O", "note": "[compound 4, 3-nitro-L-tyrosine]", "values": [
      {"measurement": "KD", "setting": "LmbB2 [2]; [9]", "value": "no detectable thermal change"}
    ]},
    {"compound": "N[C@@H](Cc1ccc(O)c(F)c1)C(=O)O", "note": "[compound 5, 3-fluoro-L-tyrosine]", "values": [
      {"measurement": "Kd", "setting": "LmbB2 [2]", "value": "22.2 ± 1.1", "unit": "µM"},
      {"measurement": "binding affinity weaker than the native substrate", "setting": "LmbB2 [2]; KD of analog versus L-tyrosine (1)", "value": "around 16 fold"},
      {"measurement": "Dehalogenation and Hydroxylation product (1a) ^16O/^16O", "setting": "LmbB2 [3]; [6]", "value": "30.3 ± 1.0", "unit": "%"},
      {"measurement": "Dehalogenation and Hydroxylation product (1a) ^16O/^18O", "setting": "LmbB2 [3]; [6]", "value": 69.7, "unit": "%"},
      {"measurement": "Hydroxylation product ^16O/^16O", "setting": "LmbB2 [3]; [6]", "value": "15.5 ± 0.2", "unit": "%"},
      {"measurement": "Hydroxylation product ^16O/^18O", "setting": "LmbB2 [3]; [6]", "value": 84.5, "unit": "%"},
      {"measurement": "Dehalogenation and Hydroxylation product (1a) ^16O/^18O", "setting": "LmbB2 [3]; [10]", "value": "69.7 ± 1.0", "unit": "%"},
      {"measurement": "Hydroxylation product ^16O/^18O", "setting": "LmbB2 [3]; [10]", "value": "84.5 ± 0.2", "unit": "%"},
      {"measurement": "Dehalogenation and Hydroxylation product (1a) ^16O/^16O", "setting": "LmbB2 [3]; [7]", "value": 36.2, "unit": "%"},
      {"measurement": "Dehalogenation and Hydroxylation product (1a) ^16O/^18O", "setting": "LmbB2 [3]; [7]", "value": 51.5, "unit": "%"},
      {"measurement": "Dehalogenation and Hydroxylation product (1a) ^18O/^18O", "setting": "LmbB2 [3]; [7]", "value": 12.3, "unit": "%"},
      {"measurement": "Hydroxylation product ^16O/^16O", "setting": "LmbB2 [3]; [7]", "value": 57.3, "unit": "%"},
      {"measurement": "Hydroxylation product ^16O/^18O", "setting": "LmbB2 [3]; [7]", "value": 35.8, "unit": "%"},
      {"measurement": "Hydroxylation product ^18O/^18O", "setting": "LmbB2 [3]; [7]", "value": 6.9, "unit": "%"},
      {"measurement": "Dehalogenation and Hydroxylation product (1a) ^16O/^16O", "setting": "LmbB2 [3]; [11]", "value": "36.2 ± 0.9", "unit": "%"},
      {"measurement": "Dehalogenation and Hydroxylation product (1a) ^16O/^18O", "setting": "LmbB2 [3]; [11]", "value": "51.5 ± 0.7", "unit": "%"},
      {"measurement": "Dehalogenation and Hydroxylation product (1a) ^18O/^18O", "setting": "LmbB2 [3]; [11]", "value": "12.3 ± 1.2", "unit": "%"},
      {"measurement": "Hydroxylation product ^16O/^16O", "setting": "LmbB2 [3]; [11]", "value": "57.3 ± 1.6", "unit": "%"},
      {"measurement": "Hydroxylation product ^16O/^18O", "setting": "LmbB2 [3]; [11]", "value": "35.8 ± 1.6", "unit": "%"},
      {"measurement": "Hydroxylation product ^18O/^18O", "setting": "LmbB2 [3]; [11]", "value": "6.9 ± 0.7", "unit": "%"},
      {"measurement": "rate of oxygen formation", "setting": "LmbB2 [4]", "value": "~10", "unit": "min⁻¹"},
      {"measurement": "ratio of 1a formation among substrates 5, 6 and 7", "setting": "LmbB2 [5]", "value": 4.5}
    ]},
    {"compound": "N[C@@H](Cc1ccc(O)c(Cl)c1)C(=O)O", "note": "[compound 6, 3-chloro-L-tyrosine]", "values": [
      {"measurement": "Kd", "setting": "LmbB2 [2]", "value": "346 ± 2", "unit": "µM"},
      {"measurement": "ratio of 1a formation among substrates 5, 6 and 7", "setting": "LmbB2 [5]", "value": 1.3}
    ]},
    {"compound": "N[C@@H](Cc1ccc(O)c(I)c1)C(=O)O", "note": "[compound 7, 3-iodo-L-tyrosine]", "values": [
      {"measurement": "Kd", "setting": "LmbB2 [2]", "value": "7820 ± 180", "unit": "µM"},
      {"measurement": "ratio of 1a formation among substrates 5, 6 and 7", "setting": "LmbB2 [5]", "value": 1}
    ]},
    {"compound": "Cc1ccc(O)cc1", "note": "[p-cresol]", "values": [
      {"measurement": "EPR spectroscopic change compared with E-NO· alone", "setting": "LmbB2 [1]", "value": "no significant EPR spectroscopic change"}
    ]}
  ]
}
